Measured values: ChEMBL document CHEMBL4513216, “Probing the Open Global Health Chemical Diversity Library for Multistage-Active Starting Points for Next-Generation Antimalarials” (ACS Infect Dis, 2020)

Assay: Toxicity liver stage against HepG2, at 10uM
Assay type: cell-based
Design: test concentration 10 uM, cell line HepG2-A16-CD81EGFP
Conditions: human, HepG2-A16-CD81EGFP cells; read-out: INHIBITION
Summary of the method: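 Uninfected HepG2-A16-CD81EGFP cells, 3 × 10^3 per well, 1536-well, plated on prespotted compound at 10 μM final, parasite-free screening media added to match infected plates; puromycin 10 μM positive, DMSO 0.5% negative; run in parallel with 48 h PbLuc assay at 37 °C, 5% CO2; viability by CellTiter-Glo luminescence, normalized to controls.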

Structure (SMILES) | cytotoxicity at 10 µM [%]
c1cc(-c2c[nH]c([C@@H]3COCCN3C3CCOCC3)n2)ccn1 | -0.113
CC(C)N1C[C@H](O)C[C@H]1c1nc(-c2ccc(OC(F)(F)F)cc2)no1 | -3.72
CC(C)(C)CC(=O)NC[C@H]1OC[C@@H](NC2CCC(F)(F)CC2)[C@@H]1O | -1.23
CCC(CC)C(=O)N1CCN(Cc2cc(=O)c3ccccc3[nH]2)CC1 | -9.55
COCc1nnc(NC(=O)CN2C(=O)c3ccccc3NC2C(C)C)s1 (stereo unspecified) | -4.19
CNc1c(NCc2ccco2)c(=O)c1=O | -10.6
O=C(NCc1ccc2c(c1)OCO2)c1ccc(N2CCCCC2)nn1 | -9.7
CN1C(=O)CCCC12CCCN(C(=O)c1cc(F)cc(F)c1)C2 (stereo unspecified) | -1.54
CCc1ccc(CN2CCc3[nH]nc(C(=O)N4CCNC(=O)C4)c3C2)o1 | 17.5
Cc1noc(-c2ccc(-n3ncc(C(=O)O)c3C)nc2)n1 | 0.748
CS(=O)(=O)NC[C@@H]1OC[C@H]2CN(C(=O)c3ccc[nH]3)CC[C@H]21 | 0.253
CCCc1nc(N2CCN(CC)CC2)c2c(n1)c(C)nn2CC | -9.41
CN1CCCC1CCNC(=O)c1ccccc1-n1cnc(CN)c1 (stereo unspecified) | 8.6
CN(C)c1cc(C2CCCN2)ccn1 (stereo unspecified) | 5.8
O=C(c1ccncc1)N1CCC(Cc2cnc3[nH]ccc3c2)CC1 | -1.86
Cc1ccccc1CNC(=O)c1ccccc1-n1cnc(CN)c1 | -7.22
Cc1cn[nH]c1C1CCCCN1C(=O)CCc1c(C)n[nH]c1C (stereo unspecified) | -10.5
CC1CCc2nc(NS(=O)(=O)c3cnn(C)c3)sc2C1 (stereo unspecified) | -0.842
CCCn1ccnc1-c1cccc(NC2CCOC2)c1 (stereo unspecified) | -3.1
O=S(=O)(N1CCCC1)N1CCN(CC2CCCO2)CC1 (stereo unspecified) | -0.185
CCc1ocnc1C(=O)N1CCOC(c2nc(C(C)C)n[nH]2)C1 (stereo unspecified) | 7.43
CCOCCC(=O)Nc1cccc(Cl)c1COC | -3.81
CC(Nc1cccc(F)c1C#N)c1cccc(S(N)(=O)=O)c1 (stereo unspecified) | 12.8

Structure (SMILES) | cytotoxicity at 10 µM [%]
CN(Cc1ccccn1)C(=O)C(c1ccccc1)N1CCSCC1 (stereo unspecified) | -9.71
COc1c(CNC(C)c2sc(C)nc2C)c(C(C)C)nn1C (stereo unspecified) | 7.97
Cc1cnc(C(=O)N2CCOCC2C)cn1 (stereo unspecified) | -3.83
COc1ncc(NCc2cccc(C#N)c2)cc1C(N)=O | 5.85
CCN(C(=O)CS(=O)(=O)c1cc(OC)c(OC)cc1C)C1CC1 | -3.91
O=C(Cc1cccnc1)NCCS(=O)(=O)c1ccccc1F | 6.72
Cc1cc(NC(=O)N2CCOCC2)nn1-c1ccccc1Cl | 11.1
O=C(NCC1CCC1)c1cccc(CN2CCS(=O)(=O)CC2)c1 | -7.89
CCSc1cc(C(=O)NC2CCN(C(=O)c3ccccc3)CC2)ccn1 | 13.5
CCNC(=O)NC(C)c1nc(-c2ccc(Br)cc2)no1 (stereo unspecified) | 14.7
CCc1csc(C2CCCN(C(=O)CCn3cc(C)cn3)C2)n1 (stereo unspecified) | 1.82
CC(C(=O)N(C)C)N1CCCN(C(=O)Oc2ccccc2)CC1 (stereo unspecified) | -0.37
CCCc1nc(C)c(C(=O)NCC2CCN(C3CC3)C2)s1 (stereo unspecified) | -9.34
O=C(CCCn1cncn1)N1CCCCC1c1nccs1 (stereo unspecified) | 8.6
CC(=O)N1CCCN(Cc2cc(F)cc(Br)c2)CC1 | 7.72
CN(C(=O)CN1CCC(c2cc3ccccc3[nH]2)CC1)C1CC1 | 1.95
CNS(=O)(=O)CC(=O)NC(C)Cc1ccccc1Br (stereo unspecified) | 13.7
CCN(Cc1noc(C2CC2)n1)Cc1ccc(C#N)cc1F | -1.74
CN(Cc1nccn1C)C(CO)c1cccc(Br)c1 (stereo unspecified) | -1.29
Cc1cnc(CCN(C)C(=O)c2cccc(N(C)C)c2)s1 | 2.05
CN(CC(=O)c1ccc2[nH]c(=O)[nH]c2c1)Cc1ccc2c(c1)OCO2 | 5.34
COCCN1CCCN(C(=O)c2oc(C)nc2C)CC1 | 2.04
COCCCN(Cc1ccccc1Cl)C1CCS(=O)(=O)C1 (stereo unspecified) | 17.1

Structure (SMILES) | cytotoxicity at 10 µM [%]
N#Cc1cccc(CN(CCO)Cc2ccsc2)c1 | 19.6
COc1ccc(C(CO)NC(=O)Nc2cccnc2)cc1 (stereo unspecified) | -15.7
Cc1ncc(CNC(=O)Nc2cc(C(F)(F)F)c[nH]c2=O)s1 | -10.2
N#Cc1c(F)cccc1N1CCN(S(=O)(=O)c2cccs2)CC1 | 14.2
CS(=O)(=O)c1ccc(CNCC2CCN(CCO)CC2)cc1 | -18.8
Cn1ncc2c1C(COCC1CC1)CN(S(C)(=O)=O)C2 (stereo unspecified) | -73.6
N#Cc1cccc(N2CC3(CCN(C(=O)NC4CC4)C3)CC2=O)c1 (stereo unspecified) | -0.987
CN(C)CC(=O)N1CCc2onc(Cn3cccn3)c2C1 | -3.83
CN1CCC2(CC1)CN(C(=O)c1cccnc1)Cc1ccccc12 | -66.2
O=C1CC(c2cccnc2)C2(CCN(C(=O)c3ccncc3)CC2)N1 (stereo unspecified) | -6.64
Cn1cc(CN2C[C@@H]3[C@@H](C2)OCC(=O)N3Cc2ccncc2)cn1 | -7.9
COCCCNc1nc(CNC(C)=O)cc(-c2ccco2)n1 | -5.52
CC(C)[C@H](NS(C)(=O)=O)C(=O)NCc1cc(-c2ccccc2)n[nH]1 | -8.94
COCC(NC(=O)c1cn2ccsc2n1)c1ccnn1C (stereo unspecified) | -47.8
NC(=O)COc1ccc(CN2CCNC(C(=O)NC3CC3)C2)cc1Cl (stereo unspecified) | 0.887
CC(C)c1nccn1C(C)C(=O)NCc1noc(Cc2cccs2)n1 (stereo unspecified) | -4.91
CCC1(C(=O)O)CCCN(C(=O)c2ccc(N3CCN(C)CC3)cc2)C1 (stereo unspecified) | -2.35
CCN1CCN(C(=O)CCC2CCN(C(=O)CCSC)CC2)CC1 | -1.56
CCCC(=O)Nc1cccc(C(=O)N(C)CCCC2CCCO2)c1 (stereo unspecified) | 1.03
COc1nccc(N2CCN(Cc3ccc(C)cc3)C(=O)C2)c1C#N | -16.5
Clc1ccccc1C1(c2ccnc(-c3ncccn3)n2)CCNCC1 | -6.28
NC(=O)c1cccc(CC2CCN(C(=O)CCCN3CCOCC3)C2)c1 (stereo unspecified) | -11.3
COCc1noc(-c2ccc(N(C)Cc3cc(C)no3)nc2)n1 | -17.2

Structure (SMILES) | cytotoxicity at 10 µM [%]
CN1CCC(c2ncc3c(n2)CCN(C(=O)CC2C=CCC2)C3)CC1 (stereo unspecified) | 1.68
CC(C)OCCN1CCN(C(C)c2nc(C3CC3)no2)CC1 (stereo unspecified) | 2.07
Cc1cnn(C2CCCN(C(=O)CCc3cscn3)C2)c1 (stereo unspecified) | -12.9
CCc1ccc(C(=O)N2CCCC(n3nc(C)nc3C)C2)o1 (stereo unspecified) | -7.8
CN1CCOC(CNCc2coc(-c3cccc(Cl)c3)n2)C1 (stereo unspecified) | -15.9
Cc1cnn(C2CCCN(C(=O)Cc3n[nH]c4ccccc34)C2)c1 (stereo unspecified) | -6.8
O=C(NCCN1CCCCCC1=O)c1ccc(=O)[nH]n1 | -19.3
NC(=O)NC(=O)CCN1CCN(c2nccs2)CC1 | -33.6
COc1ncccc1C(=O)N1CCC(Nc2ccc(C)nn2)CC1 | -18.1
Cc1cnn(CC2CCCCN2CC(=O)Nc2nc(C)cs2)c1 (stereo unspecified) | 0.109
COc1ccc(CNC(=O)NCCCNS(C)(=O)=O)cc1OC | -10.6
CC(=O)Nc1nc(C(=O)NCc2ccc(N3CCCCC3)cc2)cs1 | -2.75
O=C(CCNc1ncccn1)N1CCCN(c2nccs2)CC1 | -14.3
CC(Cn1cccn1)NCc1csc(Cc2ccccc2)n1 (stereo unspecified) | -8.15
COc1cc(C(=O)N2CCCC(c3cc(C)[nH]n3)C2)cc(OC)c1C (stereo unspecified) | -10.5
Cc1ccc(OCCCC(=O)NC(C)c2nnc3n2CCC3)cc1 (stereo unspecified) | -15
Cc1cnc(C(=O)NCc2cccnc2OC(C)C)cn1 | -23.4
O=C1COc2c(cccc2C(=O)N2CCCC2Cn2cccn2)N1 (stereo unspecified) | -4.47
Cc1ccc(CC(=O)N2CCCC(c3cc(C)[nH]n3)C2)cn1 (stereo unspecified) | -7.2
CCc1ncc(C(=O)N2CCCCC2Cn2cccn2)s1 (stereo unspecified) | -2.48
Cc1ncc2c(n1)CN(Cc1nc3ccccc3o1)CC2 | -0.602
CCc1nc(C2CCCN2C(=O)C2=COCC2)no1 (stereo unspecified) | 8.64
CC(c1cccc(S(N)(=O)=O)c1)N(C)CCc1ccccc1 (stereo unspecified) | -12

Structure (SMILES) | cytotoxicity at 10 µM [%]
Cc1nc(CN2CCN(CC(=O)Nc3c(C)cccc3C)CC2)no1 | -3.1
CC(C)c1nnc2n1CCN(CC(=O)Nc1nncs1)C2 | -4.02
Cc1cccc(-c2noc(C)c2C(=O)NC2CCCOC2)c1 (stereo unspecified) | 5.2
CC(C)NC(=O)[C@@]12CCO[C@@H]1CCN(Cc1ccc3c(c1)OCO3)C2 | -1.34
O=C(CC1CC1)NCc1cn2c(n1)CN(Cc1nccs1)CC2 | -74.1
CN(C)Cc1cc(=O)n2c(n1)CN(C(=O)Cc1ccsc1)CCC2 | -4.43
Cn1cc(CN2CCn3cc(CNC(=O)CC4CC4)nc3C2)cn1 | -83.3
Cc1oncc1C(=O)N1CC[C@H]2[C@H](C[C@@H](CN(C)C)N2CC2CC2)C1 | 2.84
CCOCC1CN(S(=O)(=O)N(C)C)Cc2cnn(C)c21 (stereo unspecified) | -4.2
CN(C)C(=O)c1cnc2n1CCN(Cc1cccc(C#N)c1)C2 | -77.3
Cc1cc(CN2C[C@@H]3COC[C@@H](C(=O)N4CCCCO4)[C@@H]3C2)oc1C | -72.8
CN(Cc1ccco1)[C@@H]1CN(CC2CCOCC2)[C@@H]2CCCO[C@H]12 | -76.4
O=C1CC(c2ccncc2)C2(CCN(C(=O)NC3CC3)CC2)N1 (stereo unspecified) | -3.46
C[C@@H](N)C(=O)N1CC2(CCNCC2)c2cc(Cl)ccc21 | -2.42
Cc1ccoc1C(=O)N1C[C@H](OCc2cccnc2)[C@H]2OCCC[C@H]21 | -5.28
CN(C)CCOCC1CN(Cc2cccs2)Cc2ccnn2C1 (stereo unspecified) | -0.903
c1cnc(N2CCO[C@@H]3CN(Cc4ccoc4)C[C@@H]3C2)nc1 | -1.36
COC(=O)Cn1c(=O)[nH]c2cn(-c3cccc(Cl)c3)c(=O)n21 | -1.39
Cc1nc(C(C)n2cc3[nH]cccc-3c2=O)cs1 (stereo unspecified) | -3.13
